Measurements taken from ChEMBL document CHEMBL4229410, “Facile construction of fused benzimidazole-isoquinolinones that induce cell-cycle arrest and apoptosis in colorectal cancer cells” (Bioorg Med Chem, 2018).
Calls of active or inactive are those of the source. The rule behind the calls is not given here.

How the values were obtained:
[1] = target: Receptor tyrosine-protein kinase erbB-4 (Homo sapiens, UniProt Q15303); assay: Binding affinity to human ERBB4 (L690 to K994 residues) expressed in bacterial expression system by KINOMEscan assay
[2] = target: Casein kinase I isoform gamma-2 (Homo sapiens, UniProt P78368); assay: Inhibition of full length human CSNK1G2 (M1 to K415 residues) expressed in bacterial expression system assessed as residual activity at 5 uM by KINOMEscan assay relative to control
[3] = target: Cyclin-dependent kinase 9 (Homo sapiens, UniProt P50750); assay: Binding affinity to full length human CDK9 (M1 to F372 residues) expressed in bacterial expression system by KINOMEscan assay
SW-620 [4] = assay: Effect on total mTOR expression in human SW620 cells up to 75 uM after 48 hrs by Western blot analysis; type: ADME, cell-based; conditions: sw-620, 48 h
Outline: (§1)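 HT29 or SW620 cells were treated at 0, 25, 50 and 75 μM for 48 h and lysed in RIPA with protease and phosphatase inhibitors. Protein was quantified by BCA. 50 μg lysate was run on 8–15% SDS-PAGE and transferred to PVDF. Blocking was 5% BSA/TBST for 2 h; primary antibodies were applied overnight at 4 °C, then HRP secondary 1 h at room temperature.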

[5] = target: Mast/stem cell growth factor receptor Kit (Homo sapiens, UniProt P10721, D816V); assay: Binding affinity to human KIT (I571 to D952 residues) D816V mutant expressed in bacterial expression system by KINOMEscan assay
Chain of Mast/stem cell growth factor receptor Kit (P10721 26-976 D816V limits assumed): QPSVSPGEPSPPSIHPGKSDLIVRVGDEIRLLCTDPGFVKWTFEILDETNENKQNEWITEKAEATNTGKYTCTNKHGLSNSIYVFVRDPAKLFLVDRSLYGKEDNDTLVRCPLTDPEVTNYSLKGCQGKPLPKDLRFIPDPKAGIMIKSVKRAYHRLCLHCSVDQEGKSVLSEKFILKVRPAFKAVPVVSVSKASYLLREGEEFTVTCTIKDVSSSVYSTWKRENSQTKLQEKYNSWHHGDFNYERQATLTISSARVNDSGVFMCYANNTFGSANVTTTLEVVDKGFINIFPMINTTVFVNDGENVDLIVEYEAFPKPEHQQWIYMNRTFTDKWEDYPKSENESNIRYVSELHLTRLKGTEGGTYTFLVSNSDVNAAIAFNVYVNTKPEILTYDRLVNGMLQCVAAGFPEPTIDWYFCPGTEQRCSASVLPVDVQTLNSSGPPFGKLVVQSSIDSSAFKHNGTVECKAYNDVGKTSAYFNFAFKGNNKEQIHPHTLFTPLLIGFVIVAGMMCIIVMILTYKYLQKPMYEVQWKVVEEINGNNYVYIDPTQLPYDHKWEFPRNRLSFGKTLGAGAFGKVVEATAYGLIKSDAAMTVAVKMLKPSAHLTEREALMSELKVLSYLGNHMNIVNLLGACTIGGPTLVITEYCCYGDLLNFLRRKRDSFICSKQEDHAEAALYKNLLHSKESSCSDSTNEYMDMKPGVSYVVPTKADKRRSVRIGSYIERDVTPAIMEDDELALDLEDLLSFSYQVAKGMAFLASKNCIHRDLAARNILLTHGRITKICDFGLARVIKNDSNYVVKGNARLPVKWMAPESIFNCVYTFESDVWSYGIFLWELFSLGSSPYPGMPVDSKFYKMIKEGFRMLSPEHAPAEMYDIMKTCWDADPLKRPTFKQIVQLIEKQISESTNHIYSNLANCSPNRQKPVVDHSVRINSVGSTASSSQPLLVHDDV

HT-29 [6] = assay: Induction of apoptosis in human HT-29 cells assessed as early apoptotic cells at 50 uM after 48 hrs by Annexin-V-FITC/propidium iodide staining based flow cytometry (reference value: 1%); type: functional
[7] = target: cAMP-dependent protein kinase catalytic subunit alpha (Homo sapiens, UniProt P17612); assay: Binding affinity to human PKACalpha (G10 to F351 residues) expressed in bacterial expression system by KINOMEscan assay
Homo sapiens = organism: Homo sapiens; assay: Inhibition of PI3K/AKT signaling pathway in human SW620 cells assessed as reduction in mTOR phosphorylation up to 75 uM after 48 hrs by Western blot analysis; type: cell-based
[8] = target: Serine/threonine-protein kinase pim-3 (Homo sapiens, UniProt Q86V86); assay: Binding affinity to human PIM3 (G16 to A317 residues) expressed in bacterial expression system by KINOMEscan assay
HT-29 [9] = assay: Cell cycle arrest in human HT-29 cells assessed as accumulation at S-phase at 75 uM after 48 hrs by propidium iodide staining based flow cytometry (reference value: 37.82%); type: functional
SW-620 [10] = assay: Induction of apoptosis in human SW620 cells assessed as live cells at 25 uM after 48 hrs by Annexin-V-FITC/propidium iodide staining based flow cytometry (reference value: 97.5%); type: functional
HT-29 [11] = assay: Inhibition of colony formation in human HT-29 cells assessed as reduction in colony size at 25 to 75 uM treated for 48 hrs followed by compound washout and measured after 14 hrs by crystal violet staining based assay; type: functional, cell-based
HT-29 [12] = assay: Down regulation of CDK1 expression in human HT-29 cells after 48 hrs by Western blot analysis; type: functional, cell-based; outline: as §1
SW-620 [13] = assay: Induction of apoptosis in human SW620 cells assessed as reduction in BCL2 expression after 48 hrs by Western blot analysis; type: functional, cell-based
SW-620 [14] = assay: Induction of apoptosis in human SW620 cells assessed as necrotic cells at 75 uM after 48 hrs by Annexin-V-FITC/propidium iodide staining based flow cytometry (reference value: 0.9%); type: functional
[15] = target: Serine/threonine-protein kinase STK11 (Homo sapiens, UniProt Q15831); assay: Binding affinity to full length human LKB1 (M1 to Q433 residues) expressed in bacterial expression system by KINOMEscan assay
Chain of Serine/threonine-protein kinase STK11 (Q15831 whole entry, the tested form may be a part): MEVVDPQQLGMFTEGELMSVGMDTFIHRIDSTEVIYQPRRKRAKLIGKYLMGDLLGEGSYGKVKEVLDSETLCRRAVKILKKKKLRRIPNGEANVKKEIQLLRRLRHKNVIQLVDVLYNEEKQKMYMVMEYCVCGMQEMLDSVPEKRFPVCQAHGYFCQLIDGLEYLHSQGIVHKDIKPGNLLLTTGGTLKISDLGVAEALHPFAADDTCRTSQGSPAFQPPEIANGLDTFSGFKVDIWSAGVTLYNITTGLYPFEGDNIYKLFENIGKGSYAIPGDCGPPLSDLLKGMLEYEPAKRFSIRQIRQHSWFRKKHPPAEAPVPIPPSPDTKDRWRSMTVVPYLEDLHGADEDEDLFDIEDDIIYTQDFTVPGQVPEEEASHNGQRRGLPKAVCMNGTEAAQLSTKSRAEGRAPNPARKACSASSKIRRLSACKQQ

[16] = target: Serine/threonine-protein kinase Chk1 (Homo sapiens) (UniProt O14757); assay: Inhibition of human CHEK1 (M1 to G289 residues) expressed in bacterial expression system assessed as residual activity at 5 uM by KINOMEscan assay relative to control
Chain of Serine/threonine-protein kinase Chk1 (Homo sapiens) (O14757 whole entry, the tested form may be a part): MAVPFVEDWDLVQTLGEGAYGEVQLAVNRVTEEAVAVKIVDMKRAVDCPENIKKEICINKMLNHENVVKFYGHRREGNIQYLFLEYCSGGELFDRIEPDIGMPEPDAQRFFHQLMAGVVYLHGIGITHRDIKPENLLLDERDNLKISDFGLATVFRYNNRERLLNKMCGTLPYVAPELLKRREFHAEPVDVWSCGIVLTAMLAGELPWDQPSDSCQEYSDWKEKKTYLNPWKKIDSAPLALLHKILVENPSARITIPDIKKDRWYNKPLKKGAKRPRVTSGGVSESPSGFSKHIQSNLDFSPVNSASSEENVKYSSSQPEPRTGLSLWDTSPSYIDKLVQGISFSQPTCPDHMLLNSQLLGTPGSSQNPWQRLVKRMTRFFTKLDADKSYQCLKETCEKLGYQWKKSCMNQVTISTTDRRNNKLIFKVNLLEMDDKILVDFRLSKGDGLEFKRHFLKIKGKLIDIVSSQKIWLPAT

[17] = target: Serine/threonine-protein kinase pim-2 (Homo sapiens, UniProt Q9P1W9); assay: Inhibition of human PIM2 (M1 to E291 residues) expressed in bacterial expression system assessed as residual activity at 5 uM by KINOMEscan assay relative to control
Chain of Serine/threonine-protein kinase pim-2 (Q9P1W9 whole entry, looked up, the tested form may be a part): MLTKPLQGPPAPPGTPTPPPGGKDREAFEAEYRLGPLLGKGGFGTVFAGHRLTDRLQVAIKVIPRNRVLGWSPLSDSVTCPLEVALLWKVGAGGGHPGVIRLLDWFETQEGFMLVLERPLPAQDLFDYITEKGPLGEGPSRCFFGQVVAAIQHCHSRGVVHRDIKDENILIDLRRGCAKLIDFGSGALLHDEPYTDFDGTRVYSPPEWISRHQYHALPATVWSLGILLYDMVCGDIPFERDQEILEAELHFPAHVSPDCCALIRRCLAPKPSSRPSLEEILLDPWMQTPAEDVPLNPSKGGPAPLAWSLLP

[18] = target: Tyrosine-protein kinase ZAP-70 (Homo sapiens, UniProt P43403); assay: Binding affinity to human ZAP70 (D20 to G299 residues) expressed in mammalian expression system by KINOMEscan assay
[19] = target: Mitogen-activated protein kinase 14 (Homo sapiens, UniProt Q16539); assay: Inhibition of full length human p38alpha (M1 to S360 residues) expressed in bacterial expression system assessed as residual activity at 5 uM by KINOMEscan assay relative to control
[20] = target: Proto-oncogene tyrosine-protein kinase receptor Ret (Homo sapiens, UniProt P07949); assay: Inhibition of human RET (E713 to D1014 residues) expressed in bacterial expression system assessed as residual activity at 5 uM by KINOMEscan assay relative to control
SW-620 [21] = assay: Cell cycle arrest in human SW620 cells assessed as accumulation at S-phase at 50 uM after 48 hrs by propidium iodide staining based flow cytometry (reference value: 43.72%); type: functional
[22] = target: Fibroblast growth factor receptor 3 (Homo sapiens, UniProt P22607); assay: Binding affinity to partial length human FGFR3 (R442 to S771 residues) expressed in bacterial expression system by KINOMEscan assay
[23] = target: Aurora kinase A (Homo sapiens) (UniProt O14965); assay: Inhibition of human AURKA (E122 to K401 residues) expressed in mammalian expression system assessed as residual activity at 5 uM by KINOMEscan assay relative to control
Aurora kinase A = Aurora kinase A (Homo sapiens, UniProt O14965); assay: Binding affinity to human AURKA (E122 to K401 residues) expressed in mammalian expression system by KINOMEscan assay
[24] = target: Serine/threonine-protein kinase DCLK1 (Homo sapiens, UniProt O15075); assay: Binding affinity to partial length human DCAMKL1 (L270 to A662 residues) expressed in mammalian expression system by KINOMEscan assay
Chain of Serine/threonine-protein kinase DCLK1 (O15075 whole entry, the tested form may be a part): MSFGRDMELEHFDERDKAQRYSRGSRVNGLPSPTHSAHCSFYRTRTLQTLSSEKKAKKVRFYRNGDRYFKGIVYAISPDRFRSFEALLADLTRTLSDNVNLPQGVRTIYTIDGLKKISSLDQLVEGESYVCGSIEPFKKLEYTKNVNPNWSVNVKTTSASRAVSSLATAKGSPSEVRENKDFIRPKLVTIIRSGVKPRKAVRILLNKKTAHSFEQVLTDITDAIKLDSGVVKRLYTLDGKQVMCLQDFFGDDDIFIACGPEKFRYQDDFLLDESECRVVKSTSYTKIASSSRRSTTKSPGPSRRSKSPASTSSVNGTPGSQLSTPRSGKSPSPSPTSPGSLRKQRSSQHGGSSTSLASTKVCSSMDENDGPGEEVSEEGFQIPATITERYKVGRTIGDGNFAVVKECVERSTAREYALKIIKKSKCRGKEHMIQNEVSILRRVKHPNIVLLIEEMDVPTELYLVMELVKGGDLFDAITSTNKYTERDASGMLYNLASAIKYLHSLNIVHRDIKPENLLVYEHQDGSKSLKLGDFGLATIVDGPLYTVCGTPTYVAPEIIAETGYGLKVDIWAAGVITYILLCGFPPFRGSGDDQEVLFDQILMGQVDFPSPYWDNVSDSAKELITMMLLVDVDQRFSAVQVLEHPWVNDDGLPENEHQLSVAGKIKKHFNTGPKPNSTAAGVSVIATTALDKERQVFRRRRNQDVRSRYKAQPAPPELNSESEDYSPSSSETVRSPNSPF

[25] = target: Tyrosine-protein kinase JAK3 (Homo sapiens) (UniProt P52333); assay: Inhibition of human JAK3 JH1 catalytic domain (I781 to S1124 residues) expressed in mammalian expression system assessed as residual activity at 5 uM by KINOMEscan assay relative to control
Chain of Tyrosine-protein kinase JAK3 (Homo sapiens) (P52333 whole entry, the tested form may be a part): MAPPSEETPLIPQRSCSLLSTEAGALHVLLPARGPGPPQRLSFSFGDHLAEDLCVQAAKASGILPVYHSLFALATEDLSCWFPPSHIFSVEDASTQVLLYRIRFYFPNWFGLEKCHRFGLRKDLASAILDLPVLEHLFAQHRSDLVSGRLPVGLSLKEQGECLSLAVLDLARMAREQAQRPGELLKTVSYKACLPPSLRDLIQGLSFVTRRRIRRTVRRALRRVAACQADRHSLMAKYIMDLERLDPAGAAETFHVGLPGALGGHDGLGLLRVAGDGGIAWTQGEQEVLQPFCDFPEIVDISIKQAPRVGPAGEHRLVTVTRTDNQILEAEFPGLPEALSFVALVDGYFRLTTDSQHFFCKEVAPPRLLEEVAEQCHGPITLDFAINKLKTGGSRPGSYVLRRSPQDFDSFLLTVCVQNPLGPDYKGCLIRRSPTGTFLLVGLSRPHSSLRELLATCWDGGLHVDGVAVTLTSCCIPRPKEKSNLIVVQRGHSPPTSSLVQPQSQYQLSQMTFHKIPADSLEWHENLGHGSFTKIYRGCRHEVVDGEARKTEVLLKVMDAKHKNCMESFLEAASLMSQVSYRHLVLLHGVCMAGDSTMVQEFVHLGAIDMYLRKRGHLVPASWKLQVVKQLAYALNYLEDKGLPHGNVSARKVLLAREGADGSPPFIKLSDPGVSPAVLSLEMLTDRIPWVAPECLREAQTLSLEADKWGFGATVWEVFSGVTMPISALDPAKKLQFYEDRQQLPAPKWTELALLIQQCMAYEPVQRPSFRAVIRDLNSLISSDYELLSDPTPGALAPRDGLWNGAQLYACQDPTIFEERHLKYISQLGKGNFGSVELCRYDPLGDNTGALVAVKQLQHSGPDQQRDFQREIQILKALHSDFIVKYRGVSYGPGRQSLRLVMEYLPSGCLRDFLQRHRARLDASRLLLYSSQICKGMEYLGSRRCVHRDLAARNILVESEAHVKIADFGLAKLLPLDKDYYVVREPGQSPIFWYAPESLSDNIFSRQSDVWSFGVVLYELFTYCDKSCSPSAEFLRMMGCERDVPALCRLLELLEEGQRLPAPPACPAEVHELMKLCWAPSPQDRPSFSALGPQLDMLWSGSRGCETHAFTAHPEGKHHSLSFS

SW-620 [26] = assay: Induction of apoptosis in human SW620 cells assessed as late apoptotic cells at 25 uM after 48 hrs by Annexin-V-FITC/propidium iodide staining based flow cytometry (reference value: 1.2%); type: functional
[27] = test system: Mast/stem cell growth factor receptor Kit (Homo sapiens), P10721 [V559D,T670I]; assay: Inhibition of human KIT (I571 to D952 residues) V559D/T670I double mutant expressed in bacterial expression system assessed as residual activity at 5 uM by KINOMEscan assay relative to control
Chain of Mast/stem cell growth factor receptor Kit (Homo sapiens), P10721 [V559D,T670I] (P10721 whole entry V559D/T670I, the tested form may be a part): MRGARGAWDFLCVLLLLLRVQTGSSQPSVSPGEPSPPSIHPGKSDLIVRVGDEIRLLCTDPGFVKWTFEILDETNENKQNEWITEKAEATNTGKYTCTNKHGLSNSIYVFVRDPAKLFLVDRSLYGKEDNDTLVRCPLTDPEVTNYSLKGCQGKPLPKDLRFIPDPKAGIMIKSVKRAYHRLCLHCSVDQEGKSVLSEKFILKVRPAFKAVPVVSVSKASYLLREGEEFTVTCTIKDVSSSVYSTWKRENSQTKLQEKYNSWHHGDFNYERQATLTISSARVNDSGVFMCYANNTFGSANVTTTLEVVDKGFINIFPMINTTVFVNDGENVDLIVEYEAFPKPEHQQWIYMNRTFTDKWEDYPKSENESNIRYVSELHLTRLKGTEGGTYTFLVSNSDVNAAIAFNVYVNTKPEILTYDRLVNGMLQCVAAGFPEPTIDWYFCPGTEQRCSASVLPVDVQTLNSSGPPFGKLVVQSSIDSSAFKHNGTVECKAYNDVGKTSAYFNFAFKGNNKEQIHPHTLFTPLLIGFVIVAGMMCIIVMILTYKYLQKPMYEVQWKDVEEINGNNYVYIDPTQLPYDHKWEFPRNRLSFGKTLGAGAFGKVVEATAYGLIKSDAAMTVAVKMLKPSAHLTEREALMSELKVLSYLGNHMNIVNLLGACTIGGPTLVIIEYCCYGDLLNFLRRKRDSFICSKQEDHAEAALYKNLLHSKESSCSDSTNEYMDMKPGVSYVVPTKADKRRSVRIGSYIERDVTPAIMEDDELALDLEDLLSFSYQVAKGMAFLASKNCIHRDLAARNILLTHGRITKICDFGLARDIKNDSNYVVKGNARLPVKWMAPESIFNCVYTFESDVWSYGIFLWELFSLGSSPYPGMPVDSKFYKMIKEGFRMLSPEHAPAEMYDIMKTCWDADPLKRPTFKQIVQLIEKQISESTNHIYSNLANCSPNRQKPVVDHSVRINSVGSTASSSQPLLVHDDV

CC(C)CN(C(=O)c1cccnc1)c1c2ccccc2c(=O)n2c1[nH]c1ccccc12
Kd [1]: ≥ 5 µM | Activity [2]: 76% | Kd [3]: ≥ 5 µM | Activity (SW-620 [4]): Non-Toxic | Kd [5]: ≥ 5 µM | Activity (HT-29 [6]): 1.7% | Kd [7]: ≥ 5 µM | inhibition (Homo sapiens): Active | Kd [8]: ≥ 5 µM | Activity (HT-29 [9]): 33.33% | Activity (SW-620 [10]): 92.1% | inhibition (HT-29 [11]): Active | Activity (HT-29 [12]): Dose-dependent effect | Activity (SW-620 [13]): Dose-dependent effect | Activity (SW-620 [14]): 3.5% | Kd [15]: ≥ 5 µM | Activity [16]: 83% | Activity [17]: 100% | Kd [18]: ≥ 5 µM | Activity [19]: 100% | Activity [20]: 100% | Activity (SW-620 [21]): 32.39% | Kd [22]: ≥ 5 µM | Activity [23]: 100% | Kd (Aurora kinase A): ≥ 5 µM | Kd [24]: ≥ 5 µM | Activity [25]: 73% | Activity (SW-620 [26]): 4.1% | Activity [27]: 98%
